# Most compounds without a hit are left out; they make up all but 3.7% or so of the library.
# procasp3 activ – activators of human procaspase-3; P42574; recombinant procaspase-3 D3A, Ac-DEVD-pNA absorbance 405 nm; activation, % at 8.5 µM; 330,000 tested, 0.11% active; AID 463141;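 active = activation above the mean of all tested compounds plus 3 SD, cut at about 21% in these data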;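 note: 0% = DMSO alone and 100% = DMSO wells spiked with extra 5 µM PC-3 D3A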
# Target sequence (P42574 whole entry D9A/D28A/D175A): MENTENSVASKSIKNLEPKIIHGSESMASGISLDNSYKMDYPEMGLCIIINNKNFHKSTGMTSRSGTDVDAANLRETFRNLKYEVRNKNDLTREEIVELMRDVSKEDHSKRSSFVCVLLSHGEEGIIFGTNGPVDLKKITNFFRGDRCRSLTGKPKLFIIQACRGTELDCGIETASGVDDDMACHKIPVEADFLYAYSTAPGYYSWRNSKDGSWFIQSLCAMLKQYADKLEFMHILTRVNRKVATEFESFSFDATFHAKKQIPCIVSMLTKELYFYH
#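 Evaluation: percent activation relative to control range; Material: Procaspase-3 D3A mutant, all three cleavage aspartates alanine; Compound: single dose, 8.5 µM nominal compound, 0.8% DMSO; Replication: one well per compound; Signal: absorbance at 405 nm, 0 and 120 min; Schedule: 1 h preincubation plus 2 h reaction at 25 °C.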
# GRIN3A LBD mod – modulates the human NR3A ligand-binding domain. NR3A LBD differential scanning fluorimetry, Tm shift; 0% = protein alone, 100% = glycine-bound protein. Tm shift relative to glycine control, % at 25 µM. 340,000 tested, 2.5% active. AID 1259313;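 active = melting temperature shift of at least 10% of the positive control shift, at one fixed dose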
# proCasp7 act – activates human procaspase-7, counter-screen for procaspase-3 activators; AID 463210; recombinant procaspase-7, Ac-DEVD-pNA absorbance 405 nm; D23A/D198A/D206A triple mutant, cannot self-cleave; scale: DMSO 0, 5 µM enzyme 100; activation, % at 8.5 µM; 330,000 tested, 0.093% active;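 active = percent activation above the screen-wide mean plus 3 SD, cut at about 25% in these data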
# Target sequence (P55210 whole entry D23A/D198A/D206A): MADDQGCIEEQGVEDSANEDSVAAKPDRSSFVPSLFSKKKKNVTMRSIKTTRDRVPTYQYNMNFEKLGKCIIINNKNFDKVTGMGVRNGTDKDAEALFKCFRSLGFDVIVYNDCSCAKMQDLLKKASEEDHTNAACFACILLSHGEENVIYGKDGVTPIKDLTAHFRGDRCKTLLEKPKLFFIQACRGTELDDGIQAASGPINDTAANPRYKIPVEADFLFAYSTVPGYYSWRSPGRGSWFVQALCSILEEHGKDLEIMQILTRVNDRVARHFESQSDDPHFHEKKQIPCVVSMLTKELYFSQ
#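 Test system: Procaspase-7 triple mutant (PC-7 D3A). Also added: Ac-DEVD-pNA substrate, 400 µM as added. Schedule: 1 h enzyme–compound preincubation and 2 h substrate reaction, both 25 °C. Signal: p-Nitroaniline absorbance at 405 nm, read at 0 and 120 min. Control set: low DMSO alone, high DMSO plus 5 µM PC-7.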
# MPTP block – blocks calcium-induced mitochondrial swelling. isolated mouse mitochondria, Ca2+ swelling absorbance, 30 min. inhibition, % at 10 µM. 360,000 tested, 1.4% active. AID 602449;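 active = inhibition of 50% or more, scaled per plate between neutral and stimulator controls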;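 note: 0% = DMSO wells given calcium and 100% = 1 mM EGTA wells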
# aDG glyco up – increases alpha dystroglycan glycosylation; AID 624168; Pro5-aDG cells, alpha-DG glycosylation AlphaScreen (IIH6); 0% Pro5, 100% B10-LARGE cell signal; activation, % at 10 µM; 360,000 tested, 0.22% active;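 active = activation of at least 8% versus controls, or a plate z-score of at least 8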;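 note: Pro5 are CHO cells carrying HIG-tagged alpha-DG that lacks glycosylation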
# An asterisk follows results filed as active; nt = no result given.
SMILES,procasp3 activ,GRIN3A LBD mod,proCasp7 act,MPTP block,aDG glyco up
Cn1c(=O)c2cc(NC(=O)NCc3ccccc3)ccc2n1C/C=C/c1ccccc1,nt,nt,nt,0,0
COc1ccccc1OCCNC(=O)C1CC(=O)N(c2cccc(SC)c2)C1 (configuration not stated),7,17*,1,-1,0
O=C(CN1C(=O)NC2(CCCC2)C1=O)OCCOc1ccccc1Cl,2,0,1,-2,0
O=C(c1ccco1)N1CCN(Cc2nnc(-c3ccccc3)o2)CC1,9,12*,3,0,0
Cc1ccc(C(=O)NN2C(=O)/C(=C/c3cn(C)c4ccccc34)SC2=S)cc1,-8,0,-3,2,0
Cc1ccccc1CC(=O)N1CCC(CCC(=O)NC2CC2)CC1,nt,nt,nt,4,0
COc1ccc(OC)c(NC(=O)c2ccc(OCC(=O)N3CCOCC3)c(OC)c2)c1,-3,22*,6,-2,0
COCCNC(=O)C(=O)NCC1OCCN1S(=O)(=O)c1ccc(F)cc1 (configuration not stated),4,-1,8,0,0
CCN(CC)C(=O)C1=C(C)N(Cc2ccc(OC)cc2)C(=O)C(CC(=O)NCCCN(C)C)C1 (configuration not stated),nt,nt,nt,1,0
COc1ccccc1-c1noc(CCC(=O)Nc2cccc(C)c2)n1,4,14*,5,-2,0
Cc1csc(Nc2ccc(Cl)cc2)n1,-2,5,2,1,0
CC(C)Cc1ccc(C(C)C(=O)OCC(=O)c2c[nH]c3ccccc23)cc1 (configuration not stated),-6,23*,-3,-1,0
CCN(CC)c1ccc(C=Nc2cc(C)cc(C)c2)c(O)c1,-6,-3,-7,4,0
COc1cccc(/C=C/C(=O)c2cccc([N+](=O)[O-])c2)c1OC,1,10*,-2,-2,0
CC(=O)c1cc2c(cc1NC(=O)CN1Cc3ccccc3C1=O)OCO2,2,12*,7,-2,0
Cc1ccc(OCC(=O)N/N=C2/SCC(=O)N2Cc2ccco2)cc1,7,-2,2,-2,0
COc1cc2nc(N(CCCN(C)C)C(=O)c3ccc(S(=O)(=O)N4CCc5ccccc54)cc3)sc2cc1OC,0,-3,-9,34,0
CC(=O)Nc1cncc(-c2cccc(C(=O)N3CCOCC3)c2)n1,nt,nt,nt,0,0
CCOC(=O)CN1C(c2ccc(O)cc2)Nc2ccc(Br)cc2C1c1ccccc1 (configuration not stated),5,19*,6,5,0
CC1(CO)CCCC1NCCNC1CCCC1(C)CO (configuration not stated),nt,nt,nt,-1,0
Cc1ccc(NC(=S)NC(=O)c2ccc(-c3ccc(Cl)cc3)o2)c(O)c1,-1,34*,-14,3,0
O=C(Nc1ccc(CSc2ccccc2)cc1)c1ccco1,-2,-22,2,1,0
COc1ccc(/C(N)=N/OC(=O)c2c(-c3ccccc3Cl)noc2C)cc1OC,nt,18*,nt,1,0
COc1ccc(NC(=O)c2ccc3[nH]c(C)c(C)c3c2)c(OC)c1,-4,15*,-10,0,0
CN1CCN(C(=O)c2ccc(N3CCCC3=O)cc2)CC1,5,333*,-3,-1,0
SMILES,procasp3 activ,GRIN3A LBD mod,proCasp7 act,MPTP block,aDG glyco up
COc1ccc(C(=O)N/N=C(/C)c2cccc(NC(=O)C(F)(F)F)c2)cc1,-1,10*,-23,10,0
Cc1ccc(SCCSc2nc(C)cc(=O)[nH]2)cc1,5,1,6,0,0
O=C(CCCOc1ccccc1)Nc1ccc(S(=O)(=O)N2CCOCC2)cc1,-5,0,-3,1,0
COc1ccc(NC(=O)CSC2=C(C#N)C(c3ccco3)C(C(=O)Nc3nc4ccccc4s3)=C(C)N2)cc1 (configuration not stated),-6,8,9,4,0
Cc1cnc(C(=O)OCC(=O)Nc2ccccc2[N+](=O)[O-])cn1,-8,11*,8,-2,0
Cc1ccc2nc(C)c(C(=O)N/N=C/c3ccco3)cc2c1,-13,11*,14,1,0
O=C(/C=C/c1cccc(Cl)c1)OCC(=O)c1ccc[nH]1,nt,nt,nt,-1,0
O=C1OCCN1C(=O)[C@H]1[C@H](c2ccc(F)cc2)C(c2cccc(Cl)c2)=NN1c1ccccc1,7,16*,2,-1,1
CCC(=O)/C=C1\Sc2ccc(OC)cc2N1CC,-5,0,-11,0,0
O=C1[C@H]2[C@@H](c3ccc(F)cc3)N3C(=O)N(c4cccc(F)c4)C(=O)[C@@]3(Cc3ccc(Cl)cc3)[C@H]2C(=O)N1C1CCCCC1,0,10,-5,0,1
O=C(Nc1ccccc1)c1cc(C2CCCCN2C(=O)CCc2ccccc2)on1 (configuration not stated),nt,nt,nt,2,0
COc1cc2c(cc1NC(=O)c1ccc3c(c1)OCO3)oc1ccccc12,-2,26*,-2,2,0
Nc1nc(/C=C/c2ccc(F)cc2)nc(-c2ccccc2O)n1,1,16*,8,2,0
COCCNC(=S)N/N=C(\C)c1ccc2cc(OC)ccc2c1,2,-1,-4,0,3
COC(=O)/C=C1\OC(C2CC2)c2ccccc21 (configuration not stated),nt,nt,nt,-1,0
CC(C)(C)C(=O)Cn1c(=N)n(Cc2ccccc2)c2ccccc21,0,1,10,-6,0
CCc1ccc(C2CC3C(CN2S(=O)(=O)c2ccc(C)cc2)C(=O)CC(c2ccc(CC)cc2)N3S(=O)(=O)c2ccc(C)cc2)cc1 (configuration not stated),nt,nt,nt,0,0
CC(C)C[C@H]1CNC(=O)C(=O)N1C[C@H]1CCCN1C[C@H](CC(C)C)N1C[C@H](Cc2ccccc2)N(CCc2ccccc2)C(=O)C1=O,nt,nt,nt,-2,0
Cc1cn([C@H]2C[C@H](O)[C@@H](CNCc3ccccc3OCCCN3CCOCC3)O2)c(=O)[nH]c1=O,nt,nt,nt,0,0
COc1ccc(/C=C/C(=O)Nc2cc(F)ccc2C)cc1S(=O)(=O)N1CCOCC1,4,-1,6,0,0
COC(=O)N(C)C[C@@H]1OCc2cnnn2CCCC(=O)N([C@H](C)CO)C[C@H]1C,nt,nt,nt,-2,0
